Data as given in publication PMC9727797 (Molecular Biology of the Cell, 2022).

How the values were obtained:
RPE-1 cells = assay: Live cell imaging of metaphase duration; format: cell-based, human; conditions: Munesib-1 50 µM, Fift-IN and GW108X 25 µM
KIF15-N420 [1] = target: T1, KIF15-N420 (Homo sapiens, UniProt Q9NS87); assay: ATP-dependent steady-state ATPase assay; format: biochemical; conditions: 30 μM compound, 3 μM microtubules, fit ± 95% confidence interval
T1 sequence (Q9NS87 1-420 limits assumed): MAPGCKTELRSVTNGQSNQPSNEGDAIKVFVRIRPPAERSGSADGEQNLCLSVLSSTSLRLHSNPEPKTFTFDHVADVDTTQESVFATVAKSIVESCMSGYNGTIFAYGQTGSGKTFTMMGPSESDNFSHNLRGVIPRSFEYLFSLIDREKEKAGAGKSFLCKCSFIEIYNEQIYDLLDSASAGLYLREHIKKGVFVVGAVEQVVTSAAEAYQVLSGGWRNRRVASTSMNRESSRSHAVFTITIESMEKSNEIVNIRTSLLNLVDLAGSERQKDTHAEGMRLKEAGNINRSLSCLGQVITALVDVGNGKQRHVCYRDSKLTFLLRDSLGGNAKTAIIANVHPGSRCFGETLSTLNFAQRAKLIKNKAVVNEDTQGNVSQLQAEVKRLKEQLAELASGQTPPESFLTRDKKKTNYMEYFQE
In short: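 KIF15-N420 ATPase measured by NADH-coupled assay, with absorbance at 340 nm followed over time at 25°C. Rates were divided by active motor concentration. ATP was varied, with microtubules held at 3 μM. Test compound was 30 μM, or an equal volume of DMSO. Michaelis-Menten fits were weighted by 1/SEM, with n = 5–7 per concentration. kcat and Km are reported as fit ± 95% confidence interval.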

KIF15-N420 [2] = target: T1, KIF15-N420; assay: Enzyme-coupled ATPase assay, concentration response; format: biochemical; conditions: 2 mM ATP, 5 μM microtubules
In short: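 Concentration response used the same NADH-coupled KIF15-N420 reaction (A340, 25°C), with 2 mM ATP and 5 μM microtubules at every test-compound concentration. Eight compound concentrations were tested. Curves were built from repeated measurements plotted as mean ± SEM.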

KIF15-N700 = target: T2, KIF15-N700 (Homo sapiens, UniProt Q9NS87); assay: Microtubule gliding assay; format: biochemical
T2 sequence (Q9NS87 1-700 limits assumed): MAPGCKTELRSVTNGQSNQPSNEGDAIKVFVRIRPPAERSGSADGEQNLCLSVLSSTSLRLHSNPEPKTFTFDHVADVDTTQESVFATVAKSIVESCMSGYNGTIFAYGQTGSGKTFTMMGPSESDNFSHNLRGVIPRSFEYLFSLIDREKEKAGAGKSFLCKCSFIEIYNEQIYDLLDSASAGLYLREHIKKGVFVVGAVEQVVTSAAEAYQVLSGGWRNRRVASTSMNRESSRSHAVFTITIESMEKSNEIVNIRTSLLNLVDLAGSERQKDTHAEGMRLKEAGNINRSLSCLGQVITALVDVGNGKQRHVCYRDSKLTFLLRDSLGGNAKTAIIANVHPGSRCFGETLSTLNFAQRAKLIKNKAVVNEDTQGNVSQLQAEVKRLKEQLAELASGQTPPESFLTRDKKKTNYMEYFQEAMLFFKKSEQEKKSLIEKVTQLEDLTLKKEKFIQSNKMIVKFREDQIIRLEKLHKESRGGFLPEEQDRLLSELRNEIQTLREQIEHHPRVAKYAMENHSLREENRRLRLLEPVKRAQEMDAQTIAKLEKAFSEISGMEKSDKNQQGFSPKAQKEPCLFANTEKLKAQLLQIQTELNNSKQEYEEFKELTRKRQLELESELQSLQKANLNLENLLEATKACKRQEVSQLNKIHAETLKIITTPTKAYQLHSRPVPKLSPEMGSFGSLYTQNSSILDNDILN
In short: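 His6-KIF15-N700 was expressed in High Five insect cells, then purified by Ni-NTA and Superdex 200 gel filtration. Microtubule gliding was imaged every 5 s for 1 min at 100×. Velocity was taken as distance travelled in 1 min, from ≥15 microtubules at each of three slide locations (n ≥ 50 per slide). Concentration-response curves used eight concentrations from 10 nM up to 30 or 100 µM, in triplicate. Single-point derivative tests used 25 µM.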

[3] = target: T3, K560, a truncated form of kinesin-1 (Homo sapiens, UniProt P33176); assay: Microtubule gliding assay, K560; format: biochemical; conditions: 24 µM Munesib-1 or 100 µM Fift-IN
T3 sequence (P33176 1-560 limits assumed): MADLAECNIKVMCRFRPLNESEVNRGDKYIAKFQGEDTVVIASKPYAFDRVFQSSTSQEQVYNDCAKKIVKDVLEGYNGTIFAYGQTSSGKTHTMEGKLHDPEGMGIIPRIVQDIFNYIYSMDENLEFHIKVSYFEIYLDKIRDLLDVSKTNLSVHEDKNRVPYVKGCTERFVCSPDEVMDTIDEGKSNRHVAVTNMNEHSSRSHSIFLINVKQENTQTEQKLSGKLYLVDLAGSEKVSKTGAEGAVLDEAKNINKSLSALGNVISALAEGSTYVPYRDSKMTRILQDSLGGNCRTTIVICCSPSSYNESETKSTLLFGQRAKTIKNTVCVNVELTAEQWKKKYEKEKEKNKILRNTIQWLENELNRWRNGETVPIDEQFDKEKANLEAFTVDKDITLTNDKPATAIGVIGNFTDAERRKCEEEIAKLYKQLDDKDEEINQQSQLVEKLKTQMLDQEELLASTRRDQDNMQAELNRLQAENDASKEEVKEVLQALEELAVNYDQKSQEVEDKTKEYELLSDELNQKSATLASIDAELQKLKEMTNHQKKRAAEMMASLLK
In short: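 Gliding assays with other motors used His6-Eg5, His6-EGFP-HSET or K560 (truncated kinesin-1), with test compound at 24 µM or 100 µM. Frames were captured every 5 s for 1 min at 100×. Velocity was the distance travelled in 1 min, from ≥15 microtubules at each of three locations (n ≥ 50 per slide).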

[4] = 24 µM Munesib-1 or 100 µM Fift-IN

Compound: COC(=O)c1ccc2c(c1)N(C)S(=O)(=O)c1cnc(SC)nc1-2 [Munesib-1, Methyl 6-methyl-2-(methylthio)-6H-benzo[c]pyrimido[4,5-e][1,2]thiazine-8-carboxylate 5,5-dioxide]
- metaphase duration (metaphase plate formation until anaphase onset) (RPE-1 cells): no significant change in metaphase timing
- kcat, ATP-dependent ATPase (KIF15-N420 [1]): 2.6 ± 0.4 s^–1
- IC50 (KIF15-N420 [2]): 2800 nM
- gliding velocity after removal of compound (wash-out) (KIF15-N700; 24 μM Munesib-1): nearly restored to baseline
- microtubule gliding on addition of compound (wash-in) (KIF15-N700; 24 μM Munesib-1): fully abrogated
- inhibition of microtubule gliding, KIF15 (KIF15-N700; [4]): robustly inhibited
- reversibility of inhibition (washout experiment) (KIF15-N700; [4]): reversible inhibitor
- % inhibition of KIF15 microtubule gliding activity (KIF15-N700; 25 µM, singlicate): completely eliminates
- IC50 (KIF15-N700; IC50, microtubule gliding assay, KIF15-N700): 400 nM
- fold stronger inhibitory action against KIF15 than Fift-IN (KIF15-N700; in vitro ATPase and microtubule gliding assays): roughly 10 fold
- inhibition of microtubule gliding, K560 [3]: neither substantially inhibited
